Calls of active or inactive are those of the source. The rule behind the calls is not given here.
How the values were obtained:
[1] = tested on: Trypanosoma cruzi; assay: Antitrypanosomal activity against trypomastigotes stage of Trypanosoma cruzi infected in human HT1080 cells assessed as inhibition of parasite growth after 24 hrs by microscopic analysis; format: functional, organism-based; settings: HT-1080, 24 h
In short: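 Trypomastigotes suspended in DMEM and incubated 24 h with a range of compound concentrations or vehicle (0.1% ethanol). Live parasites were counted microscopically, and the IC50 was determined from the concentration series.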

[2] = tested on: Trypanosoma cruzi; assay: Antitrypanosomal activity against trypomastigotes stage of Trypanosoma cruzi infected in human HT1080 cells assessed as inhibition of parasite growth at 10 uM after 24 hrs by microscopic analysis; format: functional, organism-based; settings: HT-1080
In short: (§1)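 Trypomastigotes suspended in DMEM and exposed 24 h to a single compound concentration, alongside vehicle (0.1% ethanol) control and benznidazole. Live parasites were counted microscopically. Values are the mean of four independent experiments, with significance versus control by two-tailed unpaired Student's t-test.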

[3] = tested on: HT-1080; assay: Induction of reactive oxygen species formation in human HT1080 cells at 10 to 50 µM by fluorometric analysis; format: functional, cell-based
In short: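 Intracellular ROS in host HT1080 cells was measured with an intracellular ROS assay kit, read out as fluorescence intensity (RFU). H2O2 and benznidazole were included for comparison.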

[4] = tested on: Trypanosoma cruzi; assay: Antitrypanosomal activity against trypomastigotes stage of Trypanosoma cruzi infected in human HT1080 cells assessed as inhibition of parasite growth at 1 uM after 24 hrs by microscopic analysis; format: functional, organism-based; settings: HT-1080; in short: as §1

SMILES	IC50 [1] [nM]	also measured
CCCCCCCC1=CC(=O)C(C(C)C)=C(OC)C1=O	> 10000	
COC1=C(C(C)C)C(=O)C=C(COc2cccnc2)C1=O	> 10000	
COC(=O)C[C@@H]1C(Cc2cc(OC)c(C(C)C)c(OC)c2OC)=CCCC1(C)C		growth inhibition (GI) [2]: inactive
COC1=C(C(C)C)C(=O)C=C(Cn2cncn2)C1=O	9800	
COC1=C(C(C)C)C(=O)C=C(CN2CCCC2=O)C1=O	> 10000	
O=C(Cn1ccnc1[N+](=O)[O-])NCc1ccccc1 [BENZNIDAZOLE]	6800	Activity [3]: Active
COC1=C(C(C)C)C(=O)C=C(CNC(=O)C2CCCCC2)C1=O	330	
COC1=C(C(C)C)C(=O)C=C(CN(C)C(=O)C2CCCCC2)C1=O	1100	
COC1=C(C(C)C)C(=O)C=C(CN(C(=O)C2CCCCC2)C2CCCCC2)C1=O	2400	
COC1=C(C(C)C)C(=O)C=C(CN(C)C(=O)c2ccccc2)C1=O	> 10000	
COC1=C(C(C)C)C(=O)C=C(COC(Cn2cncn2)c2ccc(F)cc2F)C1=O (centres undefined)	300	
COC1=C(C(C)C)C(=O)C=C(COc2ccccc2)C1=O	> 10000	
COC1=C(C(C)C)C(=O)C=C(C[C@@]23CCCC(C)(C)[C@@H]2CC(=O)O3)C1=O		growth inhibition (GI) [2]: Active; growth inhibition (GI) [4]: Active
COc1c(C[C@@]23CCCC(C)(C)[C@@H]2CC(=O)O3)c(I)c(OC)c(C(C)C)c1OC		growth inhibition (GI) [2]: inactive
COc1c2c(c(OC)c(C(C)C)c1OC)C1(O)C[C@H]3C(C)(C)CCC[C@@]3(C2)O1		growth inhibition (GI) [2]: inactive
COC1=C(C(C)C)C(=O)C=C(CC2(O)CCCCC2)C1=O	590	
COC1=C(C(C)C)C(=O)C=C(CC(O)(Cn2cncn2)c2ccc(F)cc2F)C1=O (centres undefined)	540	Activity [3]: Active
COC1=C(C(C)C)C(=O)C(C(C)(C)O)=C(C)C1=O		growth inhibition (GI) [2]: Active; growth inhibition (GI) [4]: Active
COC1=C(C(C)C)C(=O)C=C(CC2CCCCC2)C1=O	> 10000	
COc1cc(C[C@@]23CCCC(C)(C)[C@@H]2CC(=O)O3)c(OC)c(OC)c1C(C)C		growth inhibition (GI) [2]: inactive
COC1=C(C(C)C)C(=O)C=C(CN2C(=O)CCc3ccccc32)C1=O	2000	
COC1=C(C(C)C)C(=O)C=C(COC2CCCCC2)C1=O	> 10000	
COC1=C(C(C)C)C(=O)C=C(CC(C)(C)O)C1=O	> 10000	
COC1=C(C(C)C)C(=O)C=C(COC(C)C)C1=O	> 10000	
COC1=C(C(C)C)C(=O)C2=C(C[C@@]34CCCC(C)(C)[C@@H]3C[C@]2(O)O4)C1=O [KOMAROVIQUINONE]	250	Activity [3]: Active; growth inhibition (GI) [2]: Active; growth inhibition (GI) [4]: Active
COC1=C(C(C)C)C(=O)C=C(Cn2cnc([N+](=O)[O-])c2)C1=O	> 10000	
COC1=C(C(C)C)C(=O)C=C(Cc2ccccc2)C1=O	> 10000	

Source: ChEMBL document CHEMBL3596096, “Synthesis and biological evaluation of quinones derived from natural product komaroviquinone as anti-Trypanosoma cruzi agents” (Bioorg Med Chem Lett, 2015)
